UBC13 inh = inhibitors of human UBC13 polyubiquitin chain formation | TR-FRET | 330,000 tested, 0.47% active | inhibition, % at 20 µM; in the data active means inhibition above about 45%, passing the limit was not always enough; inconclusive means no clear call, values can overlap the other calls
Target sequence (P61088 whole entry, looked up): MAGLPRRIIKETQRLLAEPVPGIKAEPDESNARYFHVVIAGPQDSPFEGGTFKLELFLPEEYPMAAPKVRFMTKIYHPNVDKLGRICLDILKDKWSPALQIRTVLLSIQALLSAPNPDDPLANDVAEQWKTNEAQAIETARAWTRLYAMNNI
Mdm2 MdmX PPI = human Mdm2/MdmX binding inhibition | O15151+Q00987 | SaOS-2 split-luciferase Mdm2/MdmX complementation, luminescence | inhibition, % at 8 µM | 330,000 tested, 3% active | AID 485346;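 active means inhibition of at least 50% at 8 µM in the primary screen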
Apaf-1 inh = inhibitors of human Apaf-1 apoptosome; 330,000 tested, 0.71% active; O14727; inhibition, % at 20 µM; reconstituted apoptosome caspase-3 activity, DEVD-Rh110 fluorescence; active means inhibition of at least 40% at 20 µM;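 further: plate controls were DMSO wells for no effect and DEVD-CHO caspase inhibitor wells for full effect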
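Material: cell-free apoptosome with Apaf-1, procaspase-3 and caspase-9; Buffer or medium: Hepes pH 7.5 with detergent and BSA; Reagent: cytochrome c trigger plus (Z-DEVD)2-Rh110 caspase-3 substrate; Times: compound with Apaf-1, dATP, procaspase-3 30 min, then 50 min reaction, room temperature; Technique: Rh110 fluorescence intensity.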
UPR XBP1 act = adaptive UPR (XBP1) activation; CHO-XBP1 luciferase reporter, IRE1-XBP1 UPR activation, luminescence; percent of tunicamycin response, DMSO as zero; 330,000 tested, 0.33% active; AID 463104; activation, % at 20 µM;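 active means versus positive control, 20 µM dose yields 30% or more activation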;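 further: 100% = tunicamycin at 10 µg/mL and 0% = DMSO only wells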
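Material: CHO cell line with stable XBP1 luciferase reporter; buffer or medium: F12 medium containing 10% fetal bovine serum; compound: single point, 20 µM final compound, 1% DMSO; incubation: 6 h treatment, 37 °C; measured by: glow luminescence from Steady-Glo reagent; evaluation: activation, % of tunicamycin; control set: tunicamycin high, DMSO low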
UPR CHOP act = apoptotic UPR (CHOP) activation; 330,000 tested, 0.34% active; AID 449763; activation, % at 10 µM; CHO-CHOP luciferase reporter, luminescence; percent of tunicamycin response over DMSO baseline;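 active means at 10 µM dose, activation of 40% or more, normalized to positive control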;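 further: 100% = tunicamycin at 10 µg/mL and 0% = DMSO alone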
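Test system: CHO CHOP reporter cells. Input: 500 CHO-CHOP cells per well. Medium: F12 with 10% FBS. Technique: luciferase luminescence. Measure: percent activation relative to tunicamycin control. Dosing: 10 µM compound, 0.5% DMSO. Timing: 16-18 h cell attachment, then 6 h compound exposure, 37 °C.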
Mdm2 MdmX conf = confirmation of human Mdm2/MdmX interaction inhibitors. shares compounds with Mdm2 MdmX PPI. Mdm2-MdmX binding, luminescent assay. inhibition, % at 8 µM. 10,000 tested, 55% active. AID 489028; in the data active means inhibition above about 40%
Full FLuc ctr = counter-screen for Mdm2/MdmX inhibitors: full-length luciferase; shares compounds with Mdm2 MdmX PPI; SaOS-2 full-length luciferase counterscreen, luminescence; inhibition, % at 8 µM; 6,200 tested, 77% active;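 active means mean inhibition at 8 µM reaching about 37%, which flags the compound as non-specific, limit read from the data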;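 further: p53-null SaOS-2 cells with luciferase driven by a doxycycline-inducible promoter; compound on cells about two nights before reading with doxycycline added after day one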
An asterisk follows results filed as active; ? = inconclusive; . = not tested or not shown. Shown are actives, neighbours in structure and some others; about 4.1% of the full set was active somewhere.

SMILES | UBC13 inh | Mdm2 MdmX PPI | Apaf-1 inh | UPR XBP1 act | UPR CHOP act | Mdm2 MdmX conf | others
Cc1sc2nc(SCC(=O)NCc3ccco3)n(CCc3ccccc3)c(=O)c2c1C | 1 | 63* | 3 | 17 | 16 | 25
CCn1c(SCC(=O)N/N=C/c2ccc(C)s2)nc2ccccc21 | 3 | 58* | 11 | 1 | 0 | 61* | Full FLuc ctr=59*
CCOC(=O)c1c(-c2ccccc2)oc2ccc(O)c(CN3CCCC3)c12 | 13 | 45 | 3 | 5 | -1 | .
CCN1C(=O)[C@H]2[C@@H](c3ccc(-c4ccc(Cl)c(Cl)c4)c(OC)c3)N3CCCC[C@@]3(C(=O)OC)[C@H]2C1=O | -1 | 66* | 25 | -4 | 1 | 13
COc1ccccc1S(=O)(=O)Nc1cc(C)nn1-c1ccc(C)cc1 | 3 | 24 | 7 | -1 | 0 | .
CCOc1cc(CNC2CCCC2)cc(Cl)c1OCc1ccccc1 | 38 | 52* | 14 | 6 | 0 | 26
Cc1cc(C)c(OCCCCNCc2ccccc2)c(Cl)c1 | 27 | 51* | 30 | 2 | -2 | 40* | Full FLuc ctr=68*
CCOC(=O)c1c(C)[nH]c(C(=O)COC(=O)c2ccccc2NC(=O)c2ccco2)c1C | -8 | 63* | 4 | 9 | -3 | 16
CCCc1c(NC(=O)Nc2ccc(Cl)cc2Cl)cnn1-c1ccccc1 | 2 | 86* | 15 | 2 | 0 | 75* | Full FLuc ctr=43*
O=C(c1ccccc1F)n1c2c(c3ccccc31)CCCC2 | 6 | 56* | 10 | -3 | 0 | 44* | Full FLuc ctr=56*
CN(C(=O)c1ccc(NC(=O)C2CCN(C(=O)OC(C)(C)C)CC2)cc1)C1CC1 | -4 | -30 | 9 | 3 | -1 | .
COc1cccc(CN(Cc2ccccc2F)S(=O)(=O)c2ccc(S(=O)(=O)NCc3ccccc3)cc2)c1 | -6 | 52* | 2 | 0 | 0 | 34
COc1cccc(C(=O)N2CCC(N3CC(C)OC(C)C3)CC2)c1 (configuration not stated) | 0 | -5 | 2 | -1 | -3 | .
CCN1C(=O)[C@H]2[C@@H](c3ccc(-c4cccc(Cl)c4)c(OC)c3)N3CCCC[C@@]3(C(=O)OC)[C@H]2C1=O | -2 | 59* | 31 | -1 | 1 | 28
CCO/C(=C/c1sc2ccc(OC)cc2[n+]1CCCS(=O)(=O)[O-])CC | 1 | -5 | 9 | 2 | -1 | .
Cc1ccc2[nH]c3c(=O)n(CC(=O)Nc4ccccc4N4CCN(C)CC4)ncc3c2c1 | 11 | 61* | 15 | 0 | -1 | 18
O=S(=O)(N(Cc1ccccc1)[C@@H](CO)Cc1ccccc1)N(Cc1ccccc1)[C@@H](CO)Cc1ccccc1 | 2 | 37 | 19 | 9 | 10 | .
CCOC(=O)c1oc2ccc(S(=O)(=O)n3nc(-c4ccc(Cl)cc4)cc3N)cc2c1C | -16 | 62* | 21 | 1 | -1 | 54* | Full FLuc ctr=57*
Cn1c(=O)oc2cc(S(=O)(=O)N3CCCC(C(=O)NC4CCCc5ccccc54)C3)ccc21 (configuration not stated) | -9 | 76* | 5 | -4 | -3 | 70* | Full FLuc ctr=54*
Cc1ccc(C)c(S(=O)(=O)N2CCN(Cc3ccc(O)c4ncccc34)CC2)c1 | -18 | 78* | 16 | 3 | -1 | 71* | Full FLuc ctr=36*
Oc1ccc(COCc2ccccc2)c2cccnc12 | -21 | 80* | 2 | 11 | 74* | 54* | Full FLuc ctr=29
COC(=O)C1=C(Nc2ccc(C)cc2)C=C(C)C(C(=O)OC)C1c1cccc(OC)c1 (configuration not stated) | -12 | 53* | 12 | 0 | -1 | 57* | Full FLuc ctr=62*
CCN(CC)S(=O)(=O)c1ccc(C(=O)Nc2cccc(C)c2)cc1 | -10 | 12 | 2 | -2 | 0 | .
Cc1ccc(-n2sc3ccccc3c2=O)cc1 | -11 | 29 | 12 | -2 | 15 | .
CCOc1ccccc1CNC(=O)c1cc2occc2n1C | -2 | -5 | 11 | -3 | 0 | .
SMILES | UBC13 inh | Mdm2 MdmX PPI | Apaf-1 inh | UPR XBP1 act | UPR CHOP act | Mdm2 MdmX conf | others
C/C(=N\Nc1nc(-c2ccccn2)nc2ccccc12)c1ccc(F)cc1 | -9 | 75* | -2 | -4 | 12 | 38 | Full FLuc ctr=34
COC(=O)N1C(=O)[C@](c2ccccc2)(C(C)C)N1C(=O)OC | -4 | 35 | -1 | -3 | 0 | .
O=C(Oc1c(-c2ccccc2)c(=O)n2c3c(cccc13)CC2)c1ccc(F)cc1 | 8 | 54* | 24 | -1 | 2 | 17
COc1cccc(CCc2nnc(N)s2)c1 | 0 | 6 | -3 | -4 | -2 | .
OCCc1c[nH]c2ccc(C(F)(F)F)cc12 | 3 | 7 | 6 | -1 | -1 | .
CC(=O)c1cn(Cc2ccccc2)c(=O)n(Cc2ccc(F)cc2)c1=O | 5 | 0 | 2 | -1 | 0 | .
CCN(c1ccccc1)S(=O)(=O)c1ccc(NC(=O)c2nc(S(C)(=O)=O)ncc2Cl)cc1 | -12 | 99* | 21 | -11 | -11 | 96* | Full FLuc ctr=51*
CCn1cc(/C=C(\NC(=O)c2ccccc2Cl)C(=O)NCCN2CCOCC2)c2ccccc21 | -2 | 1 | 4 | -4 | 2 | .
Cc1cc(C)c2c(=O)[nH]c(SCc3ccc([N+](=O)[O-])cc3)nc2n1 | -4 | 10 | 8 | 0 | -1 | .
COc1cc(CNCCc2c[nH]c3ccccc23)ccc1OCc1ccc(F)cc1 | 43 | 99* | 19 | 3 | 1 | 59* | Full FLuc ctr=57*
O=[N+]([O-])c1ccc(O)c(-c2cc(C(F)(F)F)nc(-c3ccccc3)n2)c1 | -2 | 95* | 6 | 0 | 33 | 99* | Full FLuc ctr=52*
COc1ccc(CNC(=O)COc2ccc(F)cc2)cc1 | -2 | 25 | -5 | -1 | -1 | .
Cc1cccc(C)c1NC(=O)Cn1nc(-c2ccc(Cl)s2)ccc1=O | 4 | 30 | 6 | -2 | 1 | .
Cc1ccccc1Nc1nc(N)nc(CCl)n1 | 0 | 94* | -21 | -1 | 7 | 91* | Full FLuc ctr=40*
Cc1cc2nc(C)c3c(n2n1)CCC3 | -4 | -7 | -3 | 0 | -1 | .
CCC(CO)Oc1cc(NCc2ccc(Cl)cc2)c2ncn(C(C)C)c2c1 (configuration not stated) | 7 | 7 | 37 | 0 | 0 | .
CCOC(=O)c1ccc(N2CCOCC2)c(NS(=O)(=O)c2ccc(F)cc2)c1 | 1 | 17 | 6 | -1 | 0 | .
Cc1ccccc1CSc1nnc2ccc(-c3ccncc3)nn12 | -6 | 14 | 5 | -1 | -3 | .
CC(C)C[C@@H](CNC(=O)OC(C)(C)C)NC(=O)c1nc[nH]c1C(=O)N[C@@H](CC(C)C)C(=O)CNC[C@H](CC(C)C)NC(=O)c1nc[nH]c1C(=O)N[C@@H](Cc1c[nH]c2ccccc12)C(=O)OC(C)(C)C | -30 | 38 | 19 | -2 | 0 | .
